Source: ChEMBL document CHEMBL1126893, “Synthesis and CLOGP correlation of imidooxy anticonvulsants” (J Med Chem, 1993)

Legend:
Assay type in all cases: functional
Mus musculus [1] = assay: Anticonvulsant activity was measured by rotarod toxicity test on mice at 4 hr at the dose of 100 mg/kg; number of animals protected/number of animals tested 0/4
Mus musculus [2] = assay: Anticonvulsant activity was measured by maximal electroshock test on mice at 1 hr at the dose of 50 mg/kg; number of animals protected/number of animals tested 1/4
Mus musculus [3] = assay: Anticonvulsant activity was measured by subcutaneous pentylenetetrazole test on mice at 4 hr at the dose of 100 mg/kg; number of animals protected/number of animals tested, 0/3
Mus musculus [4] = assay: Anticonvulsant activity was measured by maximal electroshock test on mice at 4 hr at the dose of 50 mg/kg; number of animals protected/number of animals tested 0/4
Mus musculus [5] = assay: Anticonvulsant activity was measured by subcutaneous pentylenetetrazole test on mice at 30 min at the dose of 300 mg/kg; number of animals protected/number of animals tested, 1/1
Mus musculus [6] = assay: Anticonvulsant activity was measured by maximal electroshock test on mice at 4 hr at the dose of 100 mg/kg; number of animals protected/number of animals tested, 0/3
Mus musculus [7] = assay: Anticonvulsant activity was measured by rotarod toxicity teston mice at 0.25 hr at the dose of 50 mg/kg; number of animals protected/number of animals tested 0/4
Mus musculus [8] = assay: Anticonvulsant activity was measured by subcutaneous pentylenetetrazole test on mice at 4 h at the dose of 300 mg/kg; number of animals protected/number of animals tested, 0/1
Mus musculus [9] = assay: Anticonvulsant activity was measured by maximal electroshock test on mice at 0.25 hr at the dose of 50 mg/kg; number of animals protected/number of animals tested 0/4
Mus musculus [10] = assay: Anticonvulsant activity was measured by maximal electroshock test on mice at 2 hr at the dose of 50 mg/kg; number of animals protected/number of animals tested 0/4
Mus musculus [11] = assay: Anticonvulsant activity was measured by maximal electroshock test on mice at 30 min at the dose of 300 mg/kg; number of animals protected/number of animals tested, 1/1
Mus musculus [12] = assay: Anticonvulsant activity was measured by rotarod toxicity test on mice at 2 hr at the dose of 50 mg/kg;number of animals protected/number of animals tested 0/4
Mus musculus [13] = assay: Anticonvulsant activity was measured by rotarod toxicity test on mice at 4 hr at the dose of 300 mg/kg; number of animals protected/number of animals tested, 2/2
Mus musculus [14] = assay: Anticonvulsant activity was measured by maximal electroshock test on mice at 4 hr at the dose of 300 mg/kg; number of animals protected/number of animals tested, 0/1
Mus musculus [15] = assay: Anticonvulsant activity was measured by subcutaneous pentylenetetrazole test on mice at 0.50 hr at the dose of 50 mg/kg; number of animals protected/number of animals tested 0/4
Mus musculus [16] = assay: Anticonvulsant activity was measured by rotarod toxicity test on mice at 4 hr at the dose of 50 mg/kg; number of animals protected/number of animals tested 0/4
Mus musculus [17] = assay: Anticonvulsant activity was measured by subcutaneous pentylenetetrazole test on mice at 30 min at the dose of 100 mg/kg; number of animals protected/number of animals tested, 0/1
Mus musculus [18] = assay: Anticonvulsant activity was measured by rotarod toxicity test on mice at 1 hr at the dose of 50 mg/kg; number of animals protected/number of animals tested 0/4
Mus musculus [19] = assay: Anticonvulsant activity was measured by rotarod toxicity teston mice at 0.50 hr at the dose of 50 mg/kg; number of animals protected/number of animals tested 0/4
Mus musculus [20] = assay: Anticonvulsant activity was measured by maximal electroshock test on mice at 30 min at the dose of 100 mg/kg; number of animals protected/number of animals tested, 2/3
Mus musculus [21] = assay: Anticonvulsant activity was measured by rotarod toxicity test on mice at 30 min at the dose of 300 mg/kg; number of animals protected/number of animals tested, 4/4
Mus musculus [22] = assay: Anticonvulsant activity was measured by maximal electroshock test on mice at 0.50 hr at the dose of 50 mg/kg; number of animals protected/number of animals tested 0/4
Mus musculus [23] = assay: Anticonvulsant activity was measured by rotarod toxicity test on mice at 30 min at the dose of 100 mg/kg; number of animals protected/number of animals tested, 0/8
Mus musculus [24] = assay: Anticonvulsant activity was measured by subcutaneous pentylenetetrazole test on mice at 30 min at the dose of 300 mg/kg; number of animals protected/number of animals tested, 5/5
Mus musculus [25] = assay: Anticonvulsant activity was measured by rotarod toxicity test on mice at 4 hr at the dose of 100 mg/kg; number of animals protected/number of animals tested, 0/4
Mus musculus [26] = assay: Anticonvulsant activity was measured by maximal electroshock test on mice at 30 min at the dose of 100 mg/kg; number of animals protected/number of animals tested, 1/3
Mus musculus [27] = assay: Anticonvulsant activity was measured by rotarod toxicity test on mice at 2 hr at the dose of 50 mg/kg; number of animals protected/number of animals tested, 0/4
Mus musculus [28] = assay: Anticonvulsant activity was measured by rotarod toxicity test on mice at 30 min at the dose of 300 mg/kg; number of animals protected/number of animals tested, 0/4
Mus musculus [29] = assay: Anticonvulsant activity was measured by maximal electroshock test on mice at 4 hr at the dose of 50 mg/kg; number of animals protected/number of animals tested, 0/4
Mus musculus [30] = assay: Anticonvulsant activity was measured by rotarod toxicity test on mice at 4 hr at the dose of 50 mg/kg; number of animals protected/number of animals tested, number of animals protected/number of animals tested, 0/4
Mus musculus [31] = assay: Anticonvulsant activity was measured by rotarod toxicity teston mice at 0.50 hr at the dose of 50 mg/kg; number of animals protected/number of animals tested, 0/4
Mus musculus [32] = assay: Anticonvulsant activity was measured by rotarod toxicity test on mice at 4 h at the dose of 300 mg/kg; number of animals protected/number of animals tested, 0/2
Mus musculus [33] = assay: Anticonvulsant activity was measured by maximal electroshock test on mice at 0.50 hr at the dose of 50 mg/kg; number of animals protected/number of animals tested, 0/4
Mus musculus [34] = assay: Anticonvulsant activity was measured by rotarod toxicity teston mice at 0.25 hr at the dose of 50 mg/kg; number of animals protected/number of animals tested, 0/4
Mus musculus [35] = assay: Anticonvulsant activity was measured by maximal electroshock test on mice at 2 hr at the dose of 50 mg/kg; number of animals protected/number of animals tested, 2/4
Mus musculus [36] = assay: Anticonvulsant activity was measured by subcutaneous pentylenetetrazole test on mice at 30 min at the dose of 100 mg/kg; number of animals protected/number of animals tested, 2/5
Mus musculus [37] = assay: Anticonvulsant activity was measured by maximal electroshock test on mice at 0.25 hr at the dose of 50 mg/kg; number of animals protected/number of animals tested, 0/4
Mus musculus [38] = assay: Anticonvulsant activity was measured by subcutaneous pentylenetetrazole test on mice at 4 hr at the dose of 100 mg/kg; number of animals protected/number of animals tested, 0/1
Mus musculus [39] = organism: Mus musculus; assay: Protective index (TD50/ED50) value in scMET test in mice
Procedure, shortened: (§1)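 Phase II quantification in mice after ip dosing. ED50 (scMet or MES) measured at the time of peak effect. TD50 (rotorod neurologic deficit) measured at the time of peak neurologic deficit. Medians and 95% confidence limits by the Litchfield-Wilcoxon method. Protective index = TD50/ED50. Time of peak effect determined in the MES or scMet test.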

Mus musculus [40] = organism: Mus musculus; assay: ED50 value of compound was expressed as dose protecting 50% of mice from tonic hind limb extension; conditions: Hindlimb
Procedure, shortened: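 Maximal electroshock test in male CF1 mice (23-34 g). Compound given as a 0.5% methylcellulose suspension ip or po, with testing at 0.5 h after several doses. Endpoint is protection from tonic hind limb extension.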

Mus musculus [41] = assay: Effective dose was measured in mouse by maximal electroshock method by ip administration.; procedure, shortened: as §1
Mus musculus [42] = assay: Elevation of threshold for electroshock induced seizures in mice was measured by ip administration after 0.5 hr at the dose of 100 mg/kg; No. of mice protected/no tested 1/12; conditions: route intraperitoneal
Mus musculus [43] = assay: Effective dose was measured in mouse by subcutaneous pentylenetetrazole method by ip administration.; procedure, shortened: as §1
Mus musculus [44] = assay: Time of peak effect of activity of compound was measured by both MES and sc Met test in mice; procedure, shortened: as §1
Mus musculus [45] = assay: Anticonvulsant activity was measured by maximal electroshock test on mice at 0.25 hr at the dose of 100 mg/kg; number of animals protected/number of animals tested 0/2
Mus musculus [46] = assay: Anticonvulsant activity was measured by rotarod toxicity test on mice at 30 min at the dose of 300 mg/kg; number of animals protected/number of animals tested 1/4
Mus musculus [47] = organism: Mus musculus; assay: Protective index (TD50/ED50) value in MES test in mice
Mus musculus [48] = assay: Elevation of threshold for electroshock induced seizures in mice was measured by ip administration after 0.5 hr at the dose of 200 mg/kg; No. of mice protected/no tested 5/12; conditions: route intraperitoneal
Mus musculus [49] = assay: Anticonvulsant activity was measured by subcutaneous pentylenetetrazole test on mice at 4 hr at the dose of 300 mg/kg; number of animals protected/number of animals tested 1/1
Mus musculus [50] = assay: Anticonvulsant activity was measured by maximal electroshock test on mice at 4 h at the dose of 300 mg/kg; number of animals protected/number of animals tested 1/1
Mus musculus [51] = assay: Anticonvulsant activity was measured by rotarod toxicity test on mice at 1 hr at the dose of 100 mg/kg; number of animals protected/number of animals tested 0/2
Mus musculus [52] = assay: Anticonvulsant activity was measured by rotarod toxicity teston mice at 0.25 hr at the dose of 100 mg/kg; number of animals protected/number of animals tested 0/2
Mus musculus [53] = assay: Anticonvulsant activity was measured by rotarod toxicity test on mice at 4 h at the dose of 300 mg/kg; number of animals protected/number of animals tested 0/2
Mus musculus [54] = assay: Anticonvulsant activity was measured by subcutaneous pentylenetetrazole test on mice at 30 min at the dose of 300 mg/kg; number of animals protected/number of animals tested 1/1
Mus musculus [55] = assay: Elevation of threshold for electroshock induced seizures in mice was measured by ip administration after 0.5 hr at the dose of 150 mg/kg; No. of mice protected/no tested 3/12; conditions: route intraperitoneal
Mus musculus [56] = assay: Elevation of threshold for electroshock induced seizures in mice was measured by ip administration after 0.5 hr at the dose of 250 mg/kg; No. of mice protected/no tested 5/8; conditions: route intraperitoneal
Mus musculus [57] = assay: Time of peak effect of toxicity of compound was measured by both MES and sc Met test in mice; procedure, shortened: as §1
Mus musculus [58] = assay: Anticonvulsant activity was measured by maximal electroshock test on mice at 30 min at the dose of 300 mg/kg; number of animals protected/number of animals tested 1/1

O=C1CC2(CCCC2)C(=O)N1OCc1cccc(Cl)c1
2: Ratio (Mus musculus [13]) | Ratio (Mus musculus [20])
4: Ratio (Mus musculus [21])
1: Ratio (Mus musculus [2]) | Ratio (Mus musculus [5]) | Ratio (Mus musculus [11])
0: Ratio (Mus musculus [1]) | Ratio (Mus musculus [3]) | Ratio (Mus musculus [4]) | Ratio (Mus musculus [6]) | Ratio (Mus musculus [7]) | Ratio (Mus musculus [8]) | Ratio (Mus musculus [9]) | Ratio (Mus musculus [10]) | Ratio (Mus musculus [12]) | Ratio (Mus musculus [14]) | Ratio (Mus musculus [15]) | Ratio (Mus musculus [16]) | Ratio (Mus musculus [17]) | Ratio (Mus musculus [18]) | Ratio (Mus musculus [19]) | Ratio (Mus musculus [22]) | Ratio (Mus musculus [23])

O=C1CC2(CCCC2)C(=O)N1OCc1ccccc1C(F)(F)F
2: Ratio (Mus musculus [35]) | Ratio (Mus musculus [36])
0: Ratio (Mus musculus [6]) | Ratio (Mus musculus [25]) | Ratio (Mus musculus [27]) | Ratio (Mus musculus [8]) | Ratio (Mus musculus [28]) | Ratio (Mus musculus [29]) | Ratio (Mus musculus [30]) | Ratio (Mus musculus [31]) | Ratio (Mus musculus [14]) | Ratio (Mus musculus [32]) | Ratio (Mus musculus [33]) | Ratio (Mus musculus [34]) | Ratio (Mus musculus [37]) | Ratio (Mus musculus [23]) | Ratio (Mus musculus [38])
5: Ratio (Mus musculus [24])
1: Ratio (Mus musculus [26]) | Ratio (Mus musculus [11])

O=C1CC2(CCCC2)C(=O)N1OCc1ccc(Cl)cc1Cl
1: TPE (Mus musculus [44]) | Ratio (Mus musculus [46]) | Ratio (Mus musculus [49]) | Ratio (Mus musculus [50]) | Ratio (Mus musculus [54]) | Ratio (Mus musculus [58])
0: Ratio (Mus musculus [45]) | Ratio (Mus musculus [51]) | Ratio (Mus musculus [52]) | Ratio (Mus musculus [53])
190 mg/kg: ED50 (Mus musculus [43])
62.5%: Protection (Mus musculus [56])
0.5: TPE (Mus musculus [57])
216 mg/kg: ED50 (Mus musculus [40])
1.5: PI (Mus musculus [47])
1.9: PI (Mus musculus [39])
8.33%: Protection (Mus musculus [42])
25%: Protection (Mus musculus [55])
241 mg/kg: ED50 (Mus musculus [41])
41.7%: Protection (Mus musculus [48])
